Reference: ChEMBL document CHEMBL1131075, “New aza-dipeptide analogues as potent and orally absorbed HIV-1 protease inhibitors: candidates for clinical development” (J Med Chem, 1998)

What was measured:
[1] = biological target: Human immunodeficiency virus type 1 protease (Human immunodeficiency virus 1) (UniProt Q72874); assay: concentration of compound required to inhibit 90% of RT production in HIV-1/MN-infected MT-2 cells.; format: functional, cell-based; details: MT2
Method in brief: (§1)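 HIV-1/MN virus stocks taken from culture supernatant of chronically infected H9/HIV-1/MN cells and used to infect MT-2 cells. Antiviral effect read out as percent reduction of reverse transcriptase activity. ED50 and ED90 are the concentrations giving 50% and 90% inhibition of RT production. Values are averages of at least three determinations.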

[2] = biological target: Human immunodeficiency virus type 1 protease (Human immunodeficiency virus 1) (UniProt Q72874); assay: Concentration required to inhibit 50% of RT production in HIV-1/MN-infected MT-2 cells.; format: functional, cell-based; details: MT2; method in brief: as §1
Mus musculus [3] = assay: Drug concentration in blood sample was analyzed by reversed phase HPLC 30 min (c30) after oral application of 120 mg/kg in a standardized formulation; format: functional
Method in brief: (§2)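 Female Balb/c mice with free access to food and water, dosed by gavage at 120 mg/kg. Compound dissolved in DMSO at 240 mg/mL, then diluted 1:20 with aqueous 20% hydroxypropyl-β-cyclodextrin, giving a suspension. Four mice per time point; heart blood taken at 30 and 90 min. Plasma deproteinated with acetonitrile and quantified by reversed-phase HPLC-UV against a plasma calibration curve.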

Mus musculus [4] = assay: Drug concentration in blood sample was analyzed by reversed phase HPLC 30 min (c90) after oral application of 120 mg/kg in a standardized formulation; format: functional; details: in the assay text read “90 min” for “30 min”; method in brief: as §2
[5] = tested on: Human immunodeficiency virus 1; assay: Antiviral activity against HIV-1 protease inhibitor-resistant strain(CGP 61755 resistant) of the HI virusMutant: K45I,A71Tmix,L76F,I84Vmix); format: functional
Method in brief: (§3)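 CEM-SS cells were infected with each HIV-1 strain (MOI 0.001-0.005) for 4 h at 37 °C, then washed and plated at 20 000 cells/well with serial 3-fold compound dilutions in triplicate at 37 °C, 5% CO2. Compound was kept at constant final concentration through cell splitting on day 4 and medium replacement on day 7. Supernatant RT activity was assayed on days 4, 7 and 10. Value is the lowest concentration giving total inhibition of replication until day 10, averaged over at least three determinations.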

[6] = tested on: Human immunodeficiency virus 1; assay: Antiviral activity against HIV-1 protease inhibitor-resistant strain(Wild type) of the HI virus; format: functional; method in brief: as §3
[7] = tested on: Human immunodeficiency virus 1; assay: Antiviral activity against HIV-1 protease inhibitor-resistant strain(indinavir resistant) of the HI virus(L10R,M46I,L63P,V82T,I84V); format: functional; method in brief: as §3
[8] = tested on: Human immunodeficiency virus 1; assay: Antiviral activity against HIV-1 protease inhibitor-resistant strain(saquinavir resistant) of the HI virus.(Mutant: G48V,L90M); format: functional; method in brief: as §3
[9] = tested on: Human immunodeficiency virus 1; assay: Antiviral activity against HIV-1 protease inhibitor-resistant strain(CGP 61755 resistant) of the HI virus(Mutant: V32I,M46I,L63P,I84A); format: functional; method in brief: as §3
[10] = tested on: Human immunodeficiency virus 1; assay: Antiviral activity against HIV-1 protease inhibitor-resistant strain(CGP 61755 resistant)of the HI virus(Mutant: V32I,M46I,L63P,I84A); format: functional; method in brief: as §3
[11] = tested on: Human immunodeficiency virus 1; assay: Antiviral activity against HIV-1 protease inhibitor-resistant strain(CGP 61755 resistant)of the HI virusMutant: K45I,A71Tmix,L76F,I84Vmix); format: functional; method in brief: as §3
[12] = tested on: Human immunodeficiency virus 1; assay: Antiviral activity against HIV-1 protease inhibitor-resistant strain(indinavir resistant)of the HI virus(L10R,M46I,L63P,V82T,I84V); format: functional; method in brief: as §3

SMILES | ED90 [1] [nM] | ED50 [2] [nM] | c30 (Mus musculus [3]) [µM] | c90 (Mus musculus [4]) [µM] | ED [5] [µM] | ED [6] [µM] | ED [7] [µM] | ED [8] [µM] | ED [9] [µM] | ED [10] [µM] | ED [11] [µM] | ED [12] [µM]
CCC(C)[C@H](NC(=O)OC)C(=O)N[C@@H](Cc1ccccc1)[C@@H](O)CN(Cc1ccc(-c2ccccn2)cc1)NC(=O)[C@@H](NC(=O)OC)C(C)C (stereo partly specified) | 10 | 2.8 | 0.4 | 0.3 |  |  |  |  |  |  |  | 
COC(=O)N[C@H](C(=O)N[C@@H](Cc1ccccc1)[C@@H](O)CN(Cc1ccc(-c2ccccn2)cc1)NC(=O)[C@@H](NC(=O)OC)C(C)(C)C)C(C)(C)C [ATAZANAVIR] | 3 | 1.4 | 21.8 | 31.8 | 0.3 | 0.01 | 0.03 | 0.004 | 0.3 |  |  | 
COC(=O)N[C@H](C(=O)N[C@@H](Cc1ccccc1)[C@@H](O)CN(Cc1ccc(-c2cncs2)cc1)NC(=O)[C@@H](NC(=O)OC)C(C)(C)C)C(C)C | 10 | 1.4 | 8.5 | 4.4 |  |  |  |  |  |  |  | 
COC(=O)N[C@H](C(=O)NN(Cc1ccc(-c2ccccc2)cc1)C[C@H](O)[C@H](Cc1ccccc1)NC(=O)[C@@H](NC(=O)OC)C(C)(C)C)C(C)C | 3 | 0.7 | 0.6 | 1.1 |  |  |  |  |  |  |  | 
COC(=O)N[C@H](C(=O)N[C@@H](Cc1ccccc1)[C@@H](O)CN(Cc1ccc(-c2nnn(C(C)(C)C)n2)cc1)NC(=O)[C@@H](NC(=O)OC)C(C)(C)C)C(C)(C)C | 3 | 0.8 | 4.2 | 4.6 |  |  |  |  |  |  |  | 
COC(=O)N[C@H](C(=O)N[C@@H](Cc1ccccc1)[C@@H](O)CN(Cc1ccc(-c2nccs2)cc1)NC(=O)[C@@H](NC(=O)OC)C(C)(C)C)C(C)C | 10 | 2.1 | 17.5 | 14.9 |  |  |  |  |  |  |  | 
COC(=O)N[C@H](C(=O)N[C@@H](Cc1ccccc1)[C@@H](O)CN(Cc1ccc(-c2cncs2)cc1)NC(=O)[C@@H](NC(=O)OC)C(C)(C)C)C(C)(C)C | 3 | 0.8 | 12.6 | 9.9 |  |  |  |  |  |  |  | 
COC(=O)N[C@H](C(=O)NN(Cc1ccc(-c2ccccn2)cc1)C[C@H](O)[C@H](Cc1ccccc1)NC(=O)[C@@H](NC(=O)OC)C(C)(C)C)C(C)C | 10 | 2.6 | 15.3 | 13.3 |  |  |  |  |  |  |  | 
CCOC(=O)N[C@H](C(=O)NN(Cc1ccc(-c2ccccn2)cc1)C[C@H](O)[C@H](Cc1ccccc1)NC(=O)[C@@H](NC(=O)OC)C(C)C)C(C)C | 30 | 5.4 | 0.5 | 0.2 |  |  |  |  |  |  |  | 
CCN(CC)c1ccc(CN(C[C@H](O)[C@H](Cc2ccccc2)NC(=O)[C@@H](NC(=O)OC)C(C)(C)C)NC(=O)[C@@H](NC(=O)OC)C(C)(C)C)cc1 | 10 | 1.6 | 11.8 | 7.6 |  |  |  |  |  |  |  | 
CCOC(=O)N[C@H](C(=O)NN(Cc1ccc(-c2cncs2)cc1)C[C@H](O)[C@H](Cc1ccccc1)NC(=O)[C@@H](NC(=O)OC)C(C)(C)C)C(C)C | 3 | 1.2 | 1.4 | 1.4 |  |  |  |  |  |  |  | 
COC(=O)N[C@H](C(=O)N[C@@H](Cc1ccccc1)[C@@H](O)CN(Cc1ccc(-c2ccccc2)cc1)NC(=O)[C@@H](NC(=O)OC)C(C)C)C(C)C | 10 | 1.8 | <0.1 | 0.3 |  |  |  |  |  |  |  | 
COC(=O)N[C@H](C(=O)N[C@@H](Cc1ccccc1)[C@@H](O)CN(Cc1ccc(-c2ccccn2)cc1)NC(=O)[C@@H](NC(=O)OC)C(C)C)C(C)C | 30 | 7.4 | 2.7 | 2.2 |  |  |  |  |  |  |  | 
CCOC(=O)N[C@H](C(=O)N[C@@H](Cc1ccccc1)[C@@H](O)CN(CC1CCCCC1)NC(=O)[C@@H](NC(=O)OCC)C(C)C)C(C)C | 1000 | 55 | 6.7 | 7.8 |  |  |  |  |  |  |  | 
COC(=O)N[C@H](C(=O)N[C@@H](Cc1ccccc1)[C@@H](O)CN(Cc1ccc(-c2ccccn2)cc1)NC(=O)[C@@H](NC(=O)OC)C(C)(C)C)C(C)C | 10 | 2 | 13.8 | 12.7 |  |  |  |  |  |  |  | 
COC(=O)N[C@H](C(=O)NN(Cc1ccc(-c2cncs2)cc1)C[C@H](O)[C@H](Cc1ccccc1)NC(=O)[C@@H](NC(=O)OC)C(C)(C)C)C(C)C | 10 | 1.9 | 8.5 | 5.7 |  |  |  |  |  |  |  | 
COC(=O)N[C@H](C(=O)N[C@@H](Cc1ccccc1)[C@@H](O)CN(Cc1ccc(-c2cncs2)cc1)NC(=O)[C@@H](NC(=O)OC)C(C)C)C(C)C | 30 | 5.6 | 1.8 | 0.1 |  |  |  |  |  |  |  | 
COC(=O)N[C@H](C(=O)N[C@@H](Cc1ccccc1)[C@@H](O)CN(Cc1ccc(-c2ccccc2)cc1)NC(=O)[C@@H](NC(=O)OC)C(C)(C)C)C(C)(C)C | 3 | 0.7 | 5.5 | 4.9 |  | 0.01 |  | 0.01 |  | 0.9 | 0.3 | 0.1
COC(=O)N[C@H](C(=O)N[C@@H](Cc1ccccc1)[C@@H](O)CN(Cc1ccc(-c2nccs2)cc1)NC(=O)[C@@H](NC(=O)OC)C(C)(C)C)C(C)(C)C | 3 | 0.5 | 9.1 | 10.2 | 0.3 | 0.01 | 0.1 | 0.004 |  |  |  | 
COC(=O)N[C@H](C(=O)N[C@@H](Cc1ccccc1)[C@@H](O)CN(Cc1ccc(-c2ccccc2)cc1)NC(=O)[C@@H](NC(=O)OC)C(C)(C)C)C(C)C | 3 | 1.5 | 6.3 | 5.4 |  |  |  |  |  |  |  | 
COC(=O)N[C@H](C(=O)N[C@@H](Cc1ccccc1)[C@@H](O)CN(Cc1ccc(-c2nnn(C)n2)cc1)NC(=O)[C@@H](NC(=O)OC)C(C)(C)C)C(C)(C)C | 10 | 0.8 | 20.3 | 14.7 | 0.9 | 0.01 | 0.1 | 0.01 |  |  |  | 
COC(=O)N[C@H](C(=O)N[C@@H](Cc1ccccc1)[C@@H](O)CN(CCC(C)C)NC(=O)[C@@H](NC(=O)OC)C(C)C)C(C)C | 30 | 2.7 | <0.2 | 0.4 |  |  |  |  |  |  |  | 
